Reference: ChEMBL document CHEMBL3872222, “Synthesis of novel curcuminoids accommodating a central β-enaminone motif and their impact on cell growth and oxidative stress” (Eur J Med Chem, 2016)
≈ marks a conversion by molar mass, not a printed value.

What was measured:
[1] = Growth inhibition of differentiated human Caco2 cells assessed as mitochondrial activity measured after 72 hrs by MTT assay; type: cell-based; details: Caco-2, 72 h
Summary of the method: (§1)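 Seeded 20000 cells/well in DMEM+glutamax, NEAA, P/S, FBS; after 1 day treated 1, 5, 10, 25 μM in serum-free medium (DMSO under 0.1%) for 3 days. MTT (5 mg/ml in PBS) 2 h at 37 °C, 10% CO2 in dark; formazan dissolved in DMSO, absorbance 570 nm; triplicate; IC50 derived.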

EA.hy 926 [2] = test: Effect on oxidative stress in human EAhy926 cells assessed as intracellular ROS level at 10 uM after overnight incubation by DCFH-DA staining based fluorescence assay relative to control; type: functional
Summary of the method: (§2)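 Cells grown in DMEM+glutamax, 1% NEAA, 1% P/S, 10% FBS; seeded 20000/well, treated at confluency overnight in serum-free medium, DMSO under 0.1% final. Loaded with 20 μM DCFH-DA 30 min at 37 °C, 10% CO2; washed, phenol red-free medium 1 h, then serum-free medium; fluorescence ex 485/em 535 nm. Percent of untreated; two-tailed unequal-variance t-test, n≥6.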

[3] = Growth inhibition of human HT-29 cells measured after 72 hrs by SRB assay; type: functional, cell-based; details: HT-29, 72 h
Summary of the method: (§3)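 20000 cells/well treated after 1 day at 1, 5, 10, 25 μM, serum-free, for 3 days. Fixed with 50% TCA 1 h at 4 °C, stained 30 min with 0.4% sulforhodamine B in 1% acetic acid, rinsed with 1% acetic acid, dye dissolved in 10 mM Tris, absorbance 490 nm; triplicate; IC50 derived.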

[4] = Solubility of the compound in serum-free DMEM assessed as compound concentration required for crystal formation measured after 1 day by microscopic analysis; type: physicochemical; details: 24 h
Summary of the method: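 Compound at 0, 0.5, 1, 5, 10, 25 and 50 μM in serum-free DMEM incubated 1 day at 37 °C, 10% CO2, then examined for crystal formation.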

EA.hy 926 [5] = test: Effect on oxidative stress in human EAhy926 cells assessed as intracellular ROS level at 1 uM after overnight incubation by DCFH-DA staining based fluorescence assay relative to control; type: functional; summary of the method: as §2
HT-29 [6] = test: Effect on oxidative stress in human HT-29 cells assessed as intracellular ROS level at 10 uM after overnight incubation by DCFH-DA staining based fluorescence assay relative to control; type: functional; summary of the method: as §2
Caco-2 [7] = test: Effect on oxidative stress in undifferentiated human Caco2 cells assessed as intracellular ROS level at 1 uM after overnight incubation by DCFH-DA staining based fluorescence assay relative to control; type: functional; summary of the method: as §2
[8] = Antioxidant activity assessed as trolox equivalent of ferric ion reducing activity using Fe3+-TPTZ by measuring Fe2+-TPTZ formation after 4 mins by UV-vis spectrophotometry based FRAP assay; type: functional
Summary of the method: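 FRAP reagent: 300 mM acetate buffer, 10 mM TPTZ in ethanol and 20 mM FeCl3 (in dilute HCl) combined 10:1:1, TPTZ and iron freshly made. Sample mixed 1:9 with reagent; absorbance 593 nm after 4 min. Expressed as trolox equivalents per μM from slope of linear plot versus analog concentration.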

[9] = Growth inhibition of human EAhy926 cells measured after 72 hrs by SRB assay; type: cell-based; details: EA.hy 926, 72 h; summary of the method: as §3
CHO [10] = test: Effect on oxidative stress in CHO cells assessed as intracellular ROS level at 1 uM after overnight incubation by DCFH-DA staining based fluorescence assay relative to control; type: functional, Cricetulus griseus; summary of the method: as §2
HT-29 [11] = test: Antioxidant activity in human HT-29 cells assessed as decrease in intracellular ROS level after overnight incubation by DCFH-DA staining based fluorescence assay
[12] = Antioxidant activity assessed as inhibition of DPPH radical activity at 1 uM measured after 30 mins under dark conditions by spectrophotometric analysis relative to control; type: functional
[13] = Growth inhibition of human EAhy926 cells assessed as mitochondrial activity measured after 72 hrs by MTT assay; type: cell-based; details: EA.hy 926, 72 h; summary of the method: as §1
[14] = Growth inhibition of undifferentiated human Caco2 cells assessed as mitochondrial activity measured after 72 hrs by MTT assay; type: functional, cell-based; details: Caco-2, 72 h; summary of the method: as §1
[15] = Growth inhibition of CHOK1 cells assessed as mitochondrial activity measured after 72 hrs by MTT assay; type: functional, cell-based; details: Cricetulus griseus, CHO-K1, 72 h; summary of the method: as §1
[16] = Growth inhibition of differentiated human Caco2 cells measured after 72 hrs by SRB assay; type: cell-based; details: Caco-2, 72 h; summary of the method: as §3
[17] = Growth inhibition of human HT-29 cells assessed as mitochondrial activity measured after 72 hrs by MTT assay; type: functional, cell-based; details: HT-29, 72 h; summary of the method: as §1
[18] = Growth inhibition of CHOK1 cells measured after 72 hrs by SRB assay; type: functional, cell-based; details: Cricetulus griseus, CHO-K1, 72 h; summary of the method: as §3
HT-29 [19] = test: Antioxidant activity in human HT-29 cells assessed as decrease in intracellular ROS level after overnight incubation by DCFH-DA staining based fluorescence assay; type: functional, cell-based; summary of the method: as §2
CHO [20] = test: Effect on oxidative stress in CHO cells assessed as intracellular ROS level at 10 uM after overnight incubation by DCFH-DA staining based fluorescence assay relative to control; type: functional, Cricetulus griseus; summary of the method: as §2
[21] = Growth inhibition of undifferentiated human Caco2 cells measured after 72 hrs by SRB assay; type: functional, cell-based; details: Caco-2, 72 h; summary of the method: as §3
HT-29 [22] = test: Effect on oxidative stress in human HT-29 cells assessed as intracellular ROS level at 1 uM after overnight incubation by DCFH-DA staining based fluorescence assay relative to control; type: functional; summary of the method: as §2
Caco-2 [23] = test: Effect on oxidative stress in undifferentiated human Caco2 cells assessed as intracellular ROS level at 10 uM after overnight incubation by DCFH-DA staining based fluorescence assay relative to control; type: functional; summary of the method: as §2

solubility [4] [µM]	Structure (SMILES)	IC50 [1] [µM]	Activity (EA.hy 926 [2]) [%]	IC50 [3] [µM]	Activity (EA.hy 926 [5]) [%]	Activity (HT-29 [6]) [%]	Activity (Caco-2 [7]) [%]	Activity [8] [µMequiv/µM]	IC50 [9] [µM]	Activity (CHO [10]) [%]	inhibition [12] [%]	IC50 [13] [µM]	IC50 [14] [µM]	IC50 [15] [µM]	IC50 [16] [µM]	IC50 [17] [µM]	IC50 [18] [µM]	Activity (CHO [20]) [%]	IC50 [21] [µM]	Activity (HT-29 [22]) [%]	other results
0.5 (≈ 0.184 µg/mL)	COc1cc(/C=C/C(=O)CC(=O)/C=C/c2ccc(O)c(OC)c2)ccc1O [CURCUMIN]	> 25	88	> 25	91	65	84	1	> 25	112	0.15	> 25	> 25	7.5	> 25	> 25	> 25	97	> 25	67	Activity (HT-29 [11]): Dose-dependent effect; Activity (HT-29 [19]): Dose-dependent effect; Activity (Caco-2 [23]): 77%
5 (≈ 2.54 µg/mL)	COc1cc(/C=C/C(=O)/C=C(/C=C/c2ccc(OC(C)=O)c(OC)c2)NCC(C)C)ccc1OC(C)=O	> 25	240	> 25	104	96	96	0.04	> 25	111	0	> 25	> 25	> 25	> 25	> 25	> 25	111	> 25	95	Activity (Caco-2 [23]): 77%
25 (≈ 9.09 µg/mL)	CCC(C)NC(=C\C(=O)/C=C/c1ccc(O)cc1)/C=C/c1ccc(O)cc1 (configuration not stated)	> 25	414	15.6	99	76	102	0.18	> 25	104	0.03	22	9.4	13.1	> 25	13	15.1	111	5.8	76	Activity (Caco-2 [23]): 102%
5 (≈ 1.95 µg/mL)	O=C(/C=C(/C=C/c1ccc(O)cc1)NC1CCCCC1)/C=C/c1ccc(O)cc1	> 25	299	5.9	129	80	97	0.56	4.2	111	0.03	3.3	7.8	9.2	> 25	4	11.6	150	6.9	77	Activity (Caco-2 [23]): 82%
50 (≈ 20.5 µg/mL)	CCCNC(=C\C(=O)/C=C/c1ccc(O)c(OC)c1)/C=C/c1ccc(O)c(OC)c1	> 25	141	> 25	78	92	97	0.87	> 25	116	0.1	> 25	> 25	> 25	> 25	22.7	> 25	118	22	88	Activity (Caco-2 [23]): 88%
